# pKi: −log10 of the molar value. The source made the active and inactive calls.
# Legend:
# [1] = target: GABA-A receptor; anion channel (Rattus norvegicus) (UniProt O09028+P15431+P18506+P18508+P19969+P20236+P23574+P23576+P28471+P28473+P30191+P62813+P63079+P63138+Q91ZM7+Q9ES14); conditions: Brain, Brain membranes
# [2] = species: Rattus norvegicus; test: In vitro [36Cl]-uptake in rat cerebrocortical synaptoneurosomes; type: functional; parameters: unit not given here
# Method in brief: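 Rat cerebrocortical synaptoneurosomes (1 mg protein) preincubated 5 min at 30 °C, then mixed with medium containing 0.2 µCi Na36Cl/mL, 118 mM NaCl, 5 mM KCl, 1.8 mM MgSO4, 20 mM Hepes/Tris pH 7.0, ± drug (methanol ≤0.4%). Uptake stopped after 5 s with ice-cold buffer, rapid filtration, four washes, radioactivity counted.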
# [3] = system: Rattus norvegicus; test: Antagonistic activity against metrazole-induced clonic convulsions in rat after ip injection; type: functional
# [4] = target: GABA-A receptor; anion channel; test: Inhibition of [3H]flunitrazepam binding to GABA-A receptor of rat cortical membranes; type: cell membranes, Membrane
# [5] = system: Mus musculus; test: Ethanol potentiation activity was measured as loss of traction response in male CF-1 mice after oral administration; type: functional
# [6] = system: Mus musculus; test: Ethanol potentiation activity was measured as loss of righting reflex in male CF-1 mice after oral administration; type: functional
# [7] = species: Mus musculus; test: Acute electroshock physical dependence activity was evaluated; IA=Inactive; type: functional, organism-based
# Method in brief: (§1)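 Male CF-1 mice, 10/group, dosed sc twice daily (0800, and 1600 at twice the 0800 dose) for 3 days. 24 h after last dose, iv flumazenil 2.5 mg/kg in 5% aqueous N,N-dimethylacetamide. Electroshock seizure threshold (MA50) measured 5 min later versus saline-treated, flumazenil-injected controls. Compound scored active if threshold lowered beyond control interval.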
# [8] = system: Mus musculus; test: In vivo antagonistic activity against benzodiazepine in mice after ip administration; type: functional
# Method in brief: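 Male CF-1 mice injected ip simultaneously with triazolam 1 mg/kg and test compound starting at […], in 0.25% aqueous methyl cellulose. Loss of traction scored 15 min later. Absence of triazolam effect indicated antagonism; lower doses at 0.5 log intervals then tested to establish ED50.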
# [9] = species: Mus musculus; test: Acute electroshock physical dependence activity was evaluated; A=Active; type: functional, organism-based
# Method in brief: as §1
Structure (SMILES),[35S] TBPS shift [1],36Cl- uptake [2],ED50 [3],pKi [4],ED50 [5],ED50 [6],Activity [7],ED50 [8],Activity [9]
O=C(N1CCCC1)N1Cc2c(-c3noc(C4CC4)n3)ncn2-c2cccc(Cl)c21,0.6,0.56,> 50 mg/kg,,,,,,
O=C(c1ccc[nH]1)N1Cc2c(-c3noc(C4CC4)n3)ncn2-c2ccccc21,0.92,1.1,4.4 mg/kg,8.96,,,,,
CN(C)C(=O)N1c2ccccc2-n2cnc(-c3noc(C4CC4)n3)c2C1(C)C,0.97,0.34,> 50 mg/kg,8.51,,,,,
CN(C)C(=O)N1Cc2c(-c3noc(C4CC4)n3)ncn2-c2cccc(Cl)c21,0.62,0.83,> 50 mg/kg,9.15,,,,,
CC1(C)c2c(-c3noc(C4CC4)n3)ncn2-c2ccccc2N1C(=O)N1CCCC1,0.84,0.5,> 50 mg/kg,8.54,,,,,
O=C(N1CCCC1)N1Cc2c(-c3noc(C4CC4)n3)ncn2-c2ccc(Cl)cc21,0.93,,0.6 mg/kg,8.96,0.4 mg/kg,> 30 mg/kg,inactive,> 30 mg/kg,
CCN(CC)C(=O)N1Cc2c(-c3noc(C4CC4)n3)ncn2-c2ccccc21,0.82,0.62,15 mg/kg,9.07,> 30 mg/kg,> 30 mg/kg,inactive,4 mg/kg,
CSC(=O)N1c2ccccc2-n2cnc(-c3noc(C4CC4)n3)c2C1(C)C,0.8,1,> 50 mg/kg,8.29,,,,,
CC(C)(C)OC(=O)N1Cc2c(-c3noc(C4CC4)n3)ncn2-c2ccccc21,2.9,,0.06 mg/kg,,,,,,
O=C(Nc1ccccc1)N1Cc2c(-c3noc(C4CC4)n3)ncn2-c2ccccc21,1.3,0.29,> 50 mg/kg,7.80,,,,,
COC(=O)N1c2ccccc2-n2cnc(-c3noc(C4CC4)n3)c2C1(C)C,0.8,0.4,> 50 mg/kg,,,,,,
CC(C)OC(=O)N1Cc2c(-c3noc(C4CC4)n3)ncn2-c2ccccc21,1.1,,1.9 mg/kg,8.74,,,,,
O=C(N1CCOCC1)N1Cc2c(-c3noc(C4CC4)n3)ncn2-c2ccccc21,0.84,0.15,0.84 mg/kg,9.09,,,,,
CN(C)C(=O)N1Cc2c(-c3noc(C4CC4)n3)ncn2-c2cccc(F)c21,0.84,0.6,21 mg/kg,9.05,3 mg/kg,> 30 mg/kg,,4 mg/kg,Active
O=C(N1CCCC1)N1Cc2c(-c3noc(C4CC4)n3)ncn2-c2ccc(F)cc21,1.25,0.69,> 50 mg/kg,9.25,,,,,
O=C(c1ccco1)N1Cc2c(-c3noc(C4CC4)n3)ncn2-c2ccccc21,0.98,0.55,21 mg/kg,9.37,,,,,
CCSC(=O)N1Cc2c(-c3noc(C4CC4)n3)ncn2-c2ccccc21,1.1,1.1,1.3 mg/kg,8.68,,,,,
O=C(N1CCCC1)N1Cc2c(-c3noc(C4CC4)n3)ncn2-c2ccccc21,0.41,0.5,0.24 mg/kg,9.35,,,,,

Structure (SMILES),[35S] TBPS shift [1],36Cl- uptake [2],ED50 [3],pKi [4],ED50 [5],ED50 [6],Activity [7],ED50 [8],Activity [9]
O=C(N1CCCC1)N1Cc2c(-c3noc(C4CC4)n3)ncn2-c2cccc(F)c21,1,0.59,> 50 mg/kg,9.19,,,,,
CC(C)(C)c1nc(-c2ncn3c2CN(C(=O)N2CCCC2)c2ccccc2-3)no1,0.76,1.2,18 mg/kg,7.83,,,,,
CN(C)C(=O)N1c2cc(Cl)ccc2-n2cnc(-c3noc(C4CC4)n3)c2C1(C)C,0.79,1.33,7.4 mg/kg,8.51,3 mg/kg,17 mg/kg,,,Active
CC(=O)N1c2ccccc2-n2cnc(-c3noc(C4CC4)n3)c2C1(C)C,0.7,,30 mg/kg,,,,,,
COC(=O)N1Cc2c(-c3noc(C4CC4)n3)ncn2-c2ccccc21,0.7,,4.4 mg/kg,8.82,,,,,
CC1(C)c2c(-c3noc(C4CC4)n3)ncn2-c2ccc(Cl)cc2N1C(=O)N1CCCC1,0.67,1.04,35 mg/kg,8.48,0.2 mg/kg,> 30 mg/kg,inactive,9 mg/kg,
NC(=O)N1Cc2c(-c3noc(C4CC4)n3)ncn2-c2ccccc21,0.61,0.75,13 mg/kg,8.14,,,,,
CN(C)C(=O)N1Cc2c(-c3noc(C4CC4)n3)ncn2-c2ccc(Cl)cc21,0.88,,,8.43,,,,,
O=C(c1ccccn1)N1Cc2c(-c3noc(C4CC4)n3)ncn2-c2ccccc21,0.27,,> 50 mg/kg,8.96,,,,,
CC1(C)c2c(-c3noc(C4CC4)n3)ncn2-c2ccccc2N1C(N)=O,0.6,0.22,> 50 mg/kg,7.07,,,,,
O=C(Sc1ccccc1)N1Cc2c(-c3noc(C4CC4)n3)ncn2-c2ccccc21,1.1,0.5,> 50 mg/kg,7.96,,,,,
CC(C)NC(=O)N1Cc2c(-c3noc(C4CC4)n3)ncn2-c2ccccc21,1.1,,11 mg/kg,8.47,,,,,
O=C(N1Cc2c(-c3noc(C4CC4)n3)ncn2-c2ccccc21)C(F)(F)F,0.73,,35 mg/kg,6.84,,,,,
CNC(=O)N1c2ccccc2-n2cnc(-c3noc(C4CC4)n3)c2C1(C)C,0.71,0.67,> 50 mg/kg,7.68,,,,,
CN(C)C(=O)N1Cc2c(-c3noc(C4CC4)n3)ncn2-c2ccc(F)cc21,0.99,0.95,,9.21,,,,,
CSC(=O)N1Cc2c(-c3noc(C4CC4)n3)ncn2-c2ccccc21,0.92,0.73,6.2 mg/kg,8.89,0.3 mg/kg,> 30 mg/kg,,> 30 mg/kg,Active
CCc1nc(-c2ncn3c2CN(C(=O)N2CCCC2)c2ccccc2-3)no1,0.39,0.25,> 50 mg/kg,9.19,,,,,
CC(C)c1nc(-c2ncn3c2CN(C(=O)N2CCCC2)c2ccccc2-3)no1,0.69,0.4,11 mg/kg,8.96,17 mg/kg,> 30 mg/kg,inactive,> 30 mg/kg,

# Source: ChEMBL document CHEMBL1129282, “High-affinity partial agonist imidazo[1,5-a]quinoxaline amides, carbamates, and ureas at the gamma-aminobutyric acid A/benzodiazepine receptor complex” (J Med Chem, 1996)
